Experimental data reported in ChEMBL document CHEMBL3108700, “Designing anti-inflammatory drugs from parasitic worms: a synthetic small molecule analogue of the Acanthocheilonema viteae product ES-62 prevents development of collagen-induced arthritis” (J Med Chem, 2013).
Activity calls are given as the source filed them. Unless noted, the calls are words filed in the database; no cut-off is given here.

Legend:
[1] = biological target: T1, Toll-like receptor 4 (Mus musculus) (UniProt Q9QUK6); experiment: Inhibition of TLR4 in C57BL/6 mouse BMDC assessed as reduction of LPS-induced IL-23 production at 5 ug/mL preincubated for 2 hrs prior to LPS challenge measured after 24 hrs by ELISA
T1 sequence (whole entry): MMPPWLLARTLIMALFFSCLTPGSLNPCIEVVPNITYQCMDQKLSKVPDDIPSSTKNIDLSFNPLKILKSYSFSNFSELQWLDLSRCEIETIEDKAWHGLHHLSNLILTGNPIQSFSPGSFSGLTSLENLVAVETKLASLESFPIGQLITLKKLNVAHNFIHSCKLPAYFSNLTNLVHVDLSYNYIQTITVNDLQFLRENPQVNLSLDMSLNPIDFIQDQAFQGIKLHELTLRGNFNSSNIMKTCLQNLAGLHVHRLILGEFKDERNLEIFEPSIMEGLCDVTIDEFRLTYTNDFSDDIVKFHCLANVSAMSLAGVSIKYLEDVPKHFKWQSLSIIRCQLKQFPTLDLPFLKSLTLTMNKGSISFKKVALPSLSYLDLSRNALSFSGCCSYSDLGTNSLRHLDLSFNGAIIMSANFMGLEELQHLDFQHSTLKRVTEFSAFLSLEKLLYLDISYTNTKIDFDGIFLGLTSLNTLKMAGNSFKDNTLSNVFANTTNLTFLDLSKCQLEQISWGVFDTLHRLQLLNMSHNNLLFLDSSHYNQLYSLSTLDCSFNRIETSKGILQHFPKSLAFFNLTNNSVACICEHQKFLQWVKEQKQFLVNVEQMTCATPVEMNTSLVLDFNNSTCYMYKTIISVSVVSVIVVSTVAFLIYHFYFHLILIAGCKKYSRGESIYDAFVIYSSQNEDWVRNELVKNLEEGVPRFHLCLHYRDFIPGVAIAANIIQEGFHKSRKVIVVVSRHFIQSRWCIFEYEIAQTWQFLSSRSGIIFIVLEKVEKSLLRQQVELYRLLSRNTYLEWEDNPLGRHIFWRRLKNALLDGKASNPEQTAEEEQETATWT
Procedure, shortened: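 C57BL/6 bone marrow DCs were generated in complete RPMI with 10 ng/mL GM-CSF. They were preincubated ± compound at 5 μg/mL for 2 h, then stimulated with LPS for 24 h. TNF-α, IL-6 and IL-23 in conditioned medium were measured by ELISA. Values are means of triplicates ± SEM pooled from 4 experiments.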

Mus musculus [2] = experiment: Antiinflammatory activity in DBA/1 mouse collagen-induced arthritis model assessed as effect on number of PMA/ionomycin-stimulated gammadelta+ T cells expressing IFNgamma at 50 ug/kg, sc administered 2 days prior to collagen challenge continued till day 21 post collagen challenge by flow cytometric analysis relative to control; format: functional, organism-based; details: T-cell
BMDC = experiment: Antiinflammatory activity in mouse BMDC assessed as downregulation of TLR4 expression; format: functional
Mus musculus [3] = experiment: Antiinflammatory activity in DBA/1 mouse collagen-induced arthritis model assessed as reduction in number of CD8+ T cells at 50 ug/kg, sc administered 2 days prior to collagen challenge continued till day 21 post collagen challenge; format: functional, organism-based; details: T-cell
Procedure, shortened: (§1)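 Dosing was 1 μg/dose or PBS given subcutaneously on days −2, 0 and 21 of CIA. Total, CD4+, CD8+ and γδ T cell numbers in draining lymph nodes were counted by flow cytometry for each mouse. Naive mice not exposed to collagen served as a further control (naive n = 7; PBS and treated n = 13).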

Mus musculus [4] = experiment: Antiinflammatory activity in DBA/1 mouse collagen-induced arthritis model assessed as reduction of disease incidence at 50 ug/kg, sc administered 2 days prior to collagen challenge continued till day 21 post collagen challenge; format: functional, organism-based
Procedure, shortened: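 Collagen-induced arthritis mice were dosed subcutaneously (1 μg/dose) or given PBS on days −2, 0 and 21. Arthritis was scored clinically and hind paw width measured. Incidence was the % of mice with severity score ≥2 (cumulative) or ≥4 (high score). Results are mean ± SEM. Scores n = 13 per group, pooled from two experiments; paw width n = 7, from a single experiment.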

Mus musculus [5] = experiment: Antiinflammatory activity in DBA/1 mouse collagen-induced arthritis model assessed as reduction in number of CD4+ T cells at 50 ug/kg, sc administered 2 days prior to collagen challenge continued till day 21 post collagen challenge; format: functional, organism-based; details: T-cell; procedure, shortened: as §1
Mus musculus [6] = experiment: Antiinflammatory activity in DBA/1 mouse collagen-induced arthritis model assessed as reduction in total number of DLN cells at 50 ug/kg, sc administered 2 days prior to collagen challenge continued till day 21 post collagen challenge; format: functional, organism-based; procedure, shortened: as §1
Mus musculus [7] = species: Mus musculus; experiment: Inhibition of TLR4/IL-1R in BALB/c mouse BMDM assessed as downregulation of LPS-stimulated MyD88 protein expression at 1 ug/mL after 20 hrs by Western blotting analysis relative to control
Procedure, shortened: (§2)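 Bone marrow macrophages were treated 20 h with medium, compound (1 or 5 μg/mL) or LPS (100 ng/mL) and lysed in modified RIPA buffer. Protein (30 μg) was separated on Bis-Tris gels, and MyD88 and GAPDH were detected by Western blot with ECL. Densitometric MyD88:GAPDH ratio was normalized to the RPMI value, from six analyses.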

Mus musculus [8] = experiment: Antiinflammatory activity in DBA/1 mouse collagen-induced arthritis model assessed as reduction in number of gammadelta+ T cells at 50 ug/kg, sc administered 2 days prior to collagen challenge continued till day 21 post collagen challenge; format: functional, organism-based; details: T-cell; procedure, shortened: as §1
Mus musculus [9] = species: Mus musculus; experiment: Inhibition of TLR4/IL-1R in BALB/c mouse BMDM assessed as downregulation of LPS-stimulated MyD88 protein expression at 5 ug/mL after 20 hrs by Western blotting analysis relative to control; procedure, shortened: as §2
TLR2/TLR6 (Mus musculus) [10] = biological target: T2, TLR2/TLR6 (Mus musculus) (UniProt Q9QUN7+Q9EPW9); experiment: Inhibition of TLR2/6-mediated NFkappaB p65 activation in BLP-stimulated BALB/c mouse BMDM at 5 ug/ml preincubated for 18 hrs followed by BLP challenge measured after 1 hr by TransAM ELISA; format: protein-complex assay
Procedure, shortened: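 Bone marrow macrophages (4 × 10^6/well) had their medium changed after 24 h, were pretreated with compounds at 5 μg/mL for 18 h, then stimulated for 1 h with 100 ng/mL LPS, 10 ng/mL BLP or 1 μM CpG. Activated NFκB p65 in nuclear extracts was measured by TransAM ELISA in duplicate.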

TLR2/TLR6 (Mus musculus) [11] = biological target: T2, TLR2/TLR6 (Mus musculus); experiment: Inhibition of TLR2/6 in BALB/c mouse BMDM assessed as downregulation of BLP-stimulated IL-6 level at 5 ug/ml preincubated for 18 hrs followed by BLP challenge measured after 24 hrs by ELISA relative to control; format: protein-complex assay
Procedure, shortened: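 BALB/c male bone marrow macrophages were differentiated 7 days with L929 supernatant (≥99% CD11b+/F4/80+). Cells were plated at 2 × 10^5/well in triplicate, rested overnight, and given compounds at 5 μg/mL for 18 h. They were then stimulated with 100 ng/mL S. minnesota LPS, 10 ng/mL Pam3CSK4 (BLP) or 0.01 μM CpG for 24 h. Supernatant IL-12p40 and IL-6 were measured by ELISA (sensitivity 16 pg/mL).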

inhibition [1]: Active
fold change (FC) (Mus musculus [7]): 1.09
fold change (FC) (Mus musculus [9]): 0.736
inhibition (TLR2/TLR6 (Mus musculus) [10]): Active
inhibition (TLR2/TLR6 (Mus musculus) [11]): inactive
SMILES: CN(C)CCS(=O)(=O)Cc1ccc(Br)cc1
Activity (Mus musculus [2]): inactive
Activity (BMDC): inactive
Activity (Mus musculus [3]): Active
Activity (Mus musculus [4]): Active
Activity (Mus musculus [5]): Active
Activity (Mus musculus [6]): Active
Activity (Mus musculus [8]): Active
